{"data": "Experimental data from different studies", "Spike glycoprotein": "Spike glycoprotein (Severe acute respiratory syndrome coronavirus 2, UniProt P0DTC2)", "note": "Compare with care: the assays were run in different laboratories."}
{"Structure (SMILES)": "Cc1nn(C)cc1-c1nc2c(N3CCN(Cc4ccc(Cl)cc4)CC3)c(Cl)cnc2[nH]1", "target": "Tyrosine-protein kinase ABL1, non-phosphorylated (ABL1, Homo sapiens, UniProt P00519, H396P)", "assay": "binding, competition with immobilised ligand", "conditions": "1 µM", "measurement": "remaining binding", "value": "100%"}
{"Structure (SMILES)": "O=c1cc(-c2ccccc2)oc2c(O)c(O)ccc12", "target": "Spike glycoprotein", "assay": "binding, BLI", "measurement": "koff", "value": "0.0482 s⁻¹"}
{"Structure (SMILES)": "CCCCCCCCCCCCCCCCCCCCCCCCCC(=O)N[C@@H](CO[C@H]1O[C@H](CO)[C@H](O)[C@H](O)[C@H]1O)[C@H](O)[C@H](O)CCCCCCCCCCCCCC", "target": "Cd1d1 (Mus musculus, UniProt P11609)", "assay": "binding, SPR", "measurement": "kon", "value": "63000 M⁻¹ s⁻¹"}
{"Structure (SMILES)": "C=C[C@@](C)(/C=C/c1ccc(O)cc1)CCC=C(C)C", "target": "Spike glycoprotein", "assay": "binding", "measurement": "kon", "value": "1190 M⁻¹ s⁻¹"}
{"Structure (SMILES)": "Cn1cc(-c2cccc(N3CCc4c(sc5c4CC(C)(C)C5)C3=O)c2CO)cc(Nc2ccncn2)c1=O", "target": "Serine/threonine-protein kinase WNK2 (WNK2, Homo sapiens, UniProt Q9Y3S1)", "assay": "enzyme activity, inhibitor", "conditions": "1 µM", "measurement": "inhibition", "value": "2%"}
{"Structure (SMILES)": "CC[C@H](C)[C@@H]1NC(=O)[C@H](Cc2ccc(O)cc2)NC(=O)[C@H](C(C)C)NC(=O)[C@H]([C@@H](C)CC)NC(=O)[C@H](CO)NC(=O)[C@H](Cc2ccc(O)cc2)NC(=O)CSC[C@@H](C(N)=O)NC(=O)CNC(=O)[C@H](CCCNC(=N)N)NC(=O)CNC(=O)[C@H](C(C)C)NC(=O)[C@H](Cc2ccccc2)NC(=O)[C@H](CCCNC(=N)N)NC(=O)[C@H](C(C)C)NC(=O)[C@H](CCC(=O)O)NC(=O)CNC(=O)[C@H](CCCCN)NC1=O", "target": "Spike glycoprotein", "assay": "binding", "measurement": "koff", "value": "0.0058 s⁻¹"}
{"Structure (SMILES)": "C=C1C[C@@]23CC[C@H]4[C@@](C)(CCC[C@@]4(C)C(=O)O[C@@H]4O[C@H](CO)[C@@H](O)[C@H](O)[C@H]4O)[C@@H]2CC[C@]1(O[C@@H]1O[C@H](CO)[C@@H](O)[C@H](O)[C@H]1O)C3", "target": "Spike glycoprotein", "assay": "binding, BLI", "measurement": "koff", "value": "0.122 s⁻¹"}
{"Structure (SMILES)": "COc1ncccc1-c1cnn2ccc(N3CCN(C(=O)OC(C)C)CC3)nc12", "target": "Serine/threonine-protein kinase RIO1 (RIOK1, Homo sapiens, UniProt Q9BRS2)", "assay": "binding, competition with immobilised ligand", "conditions": "1 µM", "measurement": "remaining binding", "value": "3.9%"}
{"Structure (SMILES)": "Cn1cc(-c2cc(F)cc(N3CCn4c(cc5c4CCCC5)C3=O)c2CO)cc(Nc2ccc(N3CCN(C4COC4)CC3)cn2)c1=O", "target": "Tyrosine-protein kinase ABL1 (ABL1, Homo sapiens, UniProt P00519, E255K)", "assay": "enzyme activity, inhibitor", "conditions": "0.1 µM", "measurement": "inhibition", "value": "1%"}
{"Structure (SMILES)": "CC[C@H](C)[C@@H]1NC(=O)[C@H](C)NC(=O)[C@H](CCCCN)NC(=O)[C@H](Cc2c[nH]c3ccccc23)NC(=O)[C@H](CC(C)C)NC(=O)[C@H](CC(C)C)NC(=O)[C@H](C(C)C)NC(=O)[C@H](CC(=O)O)NC(=O)[C@H](Cc2ccccc2)NC(=O)[C@H](Cc2ccc(O)cc2)NC(=O)[C@@H](Cc2ccc(O)cc2)NC(=O)CSC[C@@H](C(N)=O)NC(=O)[C@H](CO)NC1=O", "target": "Spike glycoprotein", "assay": "binding", "measurement": "koff", "value": "0.065 s⁻¹"}
{"Structure (SMILES)": "Nc1ncc(-c2nc(N3CCOCC3)nc(N3CCOCC3)n2)c(C(F)F)n1", "target": "Tyrosine-protein kinase ABL1, non-phosphorylated (ABL1, Homo sapiens, UniProt P00519)", "assay": "binding, competition with immobilised ligand", "conditions": "10 µM", "measurement": "remaining binding", "value": "70%"}
{"Structure (SMILES)": "O=C1c2c(O)cccc2C([C@@H]2O[C@H](CO)[C@@H](O)[C@H](O)[C@H]2O)c2cc(CO)cc(O)c21 (stereo partly shown)", "target": "Spike glycoprotein", "assay": "binding, BLI", "measurement": "koff", "value": "0.0217 s⁻¹"}
{"Structure (SMILES)": "C#Cc1n[nH]c2c(-c3cn(C(C)c4ccccn4)c(=O)[nH]c3=O)cc(F)cc12 (stereo not shown)", "target": "Receptor tyrosine-protein kinase erbB-2 (ERBB2, Homo sapiens, UniProt P04626)", "assay": "enzyme activity, inhibitor", "conditions": "1 µM", "measurement": "inhibition", "value": "-4.5%"}
